A selection: hits, their analogues and other compounds. The true share with any hit is near 5.9%.
T cruzi growth-1 = T. cruzi intracellular proliferation inhibitors, primary screen, cell-based, beta-gal Tulahuen parasites, NIH3T3 host, luminescence. inhibition, % at 8.34 µM. T. cruzi beta-gal in NIH3T3, GalScreen luminescence, 90 h. 77,000 compounds, 5.9% hits. AID 624255, 2012;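 active means mean inhibition above about 93%, with at least 55% of replicates each passing it, limit read from the data, passing the limit was not always enough; inconclusive means only one of those two conditions holds; inactive means neither condition holds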
Pf Dd2 inh = P. falciparum Dd2 growth inhibitors, primary screen, SYBR Green fluorescence, single dose replicates. AID 1159554, 2015. 72 h; active compounds read low. 94,000 compounds, 2.3% hits. activity change, % at 10 µM; in the data active means activity change below about -80%; inconclusive means no clear call, values can overlap the other calls
KDM4C inh = inhibitors of GASC-1 (KDM4C) histone demethylase, primary screen, biochemical, single concentration HTS; Lysine-specific demethylase 4C (Homo sapiens), Q9H3R0; GST-KDM4C 2-372, H3K9me3 peptide, LANCE TR-FRET; inhibition, % at 12.5 µM; 96,000 compounds, 0.15% hits; AID 720574, 2013;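 active means mean replicate inhibition above about 25%, with at least 55% of replicates also reaching it, limit read from the data, passing the limit was not always enough; inconclusive means only one of those two conditions met; inactive means neither condition met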
Target sequence (Q9H3R0 2-372 limits assumed): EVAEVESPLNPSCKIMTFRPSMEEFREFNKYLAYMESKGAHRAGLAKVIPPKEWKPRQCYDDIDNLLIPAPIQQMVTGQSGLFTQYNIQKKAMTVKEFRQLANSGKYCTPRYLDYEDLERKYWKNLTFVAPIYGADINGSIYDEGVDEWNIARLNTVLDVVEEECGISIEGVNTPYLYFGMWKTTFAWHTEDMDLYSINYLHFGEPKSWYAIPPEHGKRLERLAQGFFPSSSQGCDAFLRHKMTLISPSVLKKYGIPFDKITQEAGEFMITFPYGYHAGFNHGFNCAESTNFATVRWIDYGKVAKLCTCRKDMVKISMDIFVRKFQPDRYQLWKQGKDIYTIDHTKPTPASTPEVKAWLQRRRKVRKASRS
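Test system – GST-tagged GASC-1 (JMJD2C) catalytic fragment, aa 2-372 · Medium – HEPES buffer, pH 7.5, plus ascorbate · Reagent – H3K9me3 peptide with Fe(II)/2OG · Compound – one test concentration per compound · Timing – 30 min reaction, 60 min detection, RT · Technique – TR-FRET with Eu antibody and ULight streptavidin, EDTA stop · Read-out basis – inhibition from TR-FRET ratio decrease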
IDH1 mut inh = inhibitors of IDH1 R132H reductase, primary screen, biochemical, plate reader, single point; 70,000 compounds, 0.18% hits; AID 624101, 2012; diaphorase/resazurin fluorescence, 60 min; inhibition, % at 10 µM; Isocitrate dehydrogenase [NADP] cytoplasmic (Homo sapiens), O75874; in the data active means inhibition above about 34%; inconclusive means no clear call, values can overlap the other calls; inactive means below about 11%
T cruzi growth-2 = T. cruzi intracellular proliferation inhibitors, confirmation, cell-based, NIH3T3 host, beta-gal parasite, luminescence, cherry-pick. shares compounds with T cruzi growth-1. T. cruzi beta-gal in NIH3T3, GalScreen luminescence, 90 h. 5,600 compounds, 72% hits. inhibition, % at 8.35 µM. AID 651739, 2012;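 active means mean replicate inhibition above about 95% and at least 55% of replicates individually reaching it, limit read from the data; inconclusive means only one of the two criteria is met; inactive means neither criterion is met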
T cruzi growth-3 = inhibitors of intracellular T. cruzi replication, confirmation, NIH3T3 host cells, beta-gal parasites, cherry-pick, set 2. shares compounds with T cruzi growth-1. T. cruzi beta-gal in NIH3T3, GalScreen luminescence, 90 h. inhibition, % at 2.09 µM. 5,600 compounds, 21% hits. AID 651740, 2012;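 active means mean inhibition above about 95%, with at least 55% of replicates also reaching it, limit read from the data; inconclusive means meets just one of the two conditions; inactive means meets neither condition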
NIH3T3 tox = cytotoxicity in mouse NIH/3T3 fibroblasts, confirmation, cytotoxicity control for T. cruzi proliferation inhibitor project, cell-based, cherry-pick, single point; 5,600 compounds, 14% hits; cytotoxicity (signal decrease), % at 8.35 µM; shares compounds with T cruzi growth-1; NIH/3T3 viability, CellTiter-Glo ATP luminescence, 90 h;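 active means mean signal decrease across replicates above about 35% based on untreated-well scatter, with enough replicates individually passing, limit read from the data; inconclusive means no rule stated though some were filed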
3T3 cytotox 2 = NIH/3T3 fibroblast cytotoxicity, confirmation, cytotoxicity control, cell-based, cherry-pick, single point, set 2 | shares compounds with T cruzi growth-1 | NIH/3T3 viability, CellTiter-Glo ATP luminescence, 90 h | inhibition, % at 24.9 µM | 5,600 compounds, 56% hits | AID 651744, 2012;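 active means mean loss of cell viability signal at or above a set limit, and enough replicates individually reaching it; inconclusive means meets only the mean limit or only the replicate share; inactive means meets neither condition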
A number is an active result.

What do the screens show for `CNC[C@@H]1Oc2cc(C#Cc3cccc(OC)c3)ccc2S(=O)(=O)N([C@@H](C)CO)C[C@@H]1C`?
Pf Dd2 inh: inactive; KDM4C inh: inactive; IDH1 mut inh: inactive

Results for O=C(CN1CCOCC1)N1CCCCN2[C@H](CO)[C@@H](c3ccc(-c4ccccc4)cc3)[C@H]2C1 ?
T cruzi growth-1: inactive; Pf Dd2 inh: inactive; KDM4C inh: inactive

What do the screens show for `C[C@H](O)C#Cc1ccc([C@@H]2[C@H](CO)N3CCCCN(S(=O)(=O)c4ccccc4)C[C@@H]23)cc1`?
T cruzi growth-1: 114; Pf Dd2 inh: inactive; KDM4C inh: inactive; T cruzi growth-2: inactive; T cruzi growth-3: inactive; NIH3T3 tox: inactive; 3T3 cytotox 2: inactive

What do the screens show for `Cc1ccc(S(=O)(=O)Nc2ccc3c(c2)C(=O)N([C@@H](C)CO)C[C@@H](C)[C@@H](CN(C)S(=O)(=O)c2c(C)noc2C)OCCCC[C@@H](C)O3)cc1`?
T cruzi growth-1: 98.2; Pf Dd2 inh: inactive; KDM4C inh: inactive; IDH1 mut inh: inactive; T cruzi growth-2: 107.1; T cruzi growth-3: inactive; NIH3T3 tox: inactive; 3T3 cytotox 2: inactive

How did C[C@H]1CN([C@@H](C)CO)C(=O)c2cc(/C=C/c3ccccc3)cnc2O[C@H]1CN(C)S(=O)(=O)c1ccccc1 do in these assays?
T cruzi growth-1: inactive; Pf Dd2 inh: inactive; KDM4C inh: inactive; IDH1 mut inh: inactive

What do the screens show for `CC(C(=O)Nc1ccc(Oc2ccccc2)cc1)N1c2cccc3cccc(c23)S1(=O)=O` (stereo not given)?
IDH1 mut inh: inactive

Results for Cc1cc(C(F)(F)F)nc2snc(Br)c12 ?
IDH1 mut inh: inactive

What do the screens show for `C[C@@H](O)C#Cc1ccc([C@H]2[C@@H](CO)N3CCCCN(C(=O)c4ccc(F)cc4)C[C@@H]23)cc1`?
T cruzi growth-1: 103; Pf Dd2 inh: inactive; KDM4C inh: inactive; T cruzi growth-2: inactive; T cruzi growth-3: inactive; NIH3T3 tox: inactive; 3T3 cytotox 2: inactive

Results for COc1ccc(CN(C)C[C@@H]2Oc3ccc(NS(=O)(=O)c4ccc(Cl)cc4)cc3CC(=O)N([C@H](C)CO)C[C@H]2C)cc1 ?
T cruzi growth-1: 101; Pf Dd2 inh: inactive; KDM4C inh: inactive; IDH1 mut inh: inactive; T cruzi growth-2: 113; T cruzi growth-3: inactive; NIH3T3 tox: inactive; 3T3 cytotox 2: inactive

How did C[C@@H]1CN([C@H](C)CO)C(=O)c2cc(/C=C/c3ccccc3)cnc2O[C@@H]1CN(C)S(=O)(=O)c1ccccc1 do in these assays?
T cruzi growth-1: inactive; Pf Dd2 inh: inactive; KDM4C inh: inactive

Results for COc1ccc(OC)c(CN=c2c([N+](=O)[O-])nn(-c3ccc(Cl)cc3)n2O)c1 ?
IDH1 mut inh: inactive

What do the screens show for `COc1ccccc1CNC(=O)C[C@H]1CC[C@H]2[C@@H](COC[C@@H](O)CN2Cc2cccc(-c3ccncc3)c2)O1`?
T cruzi growth-1: 113; KDM4C inh: inactive; T cruzi growth-2: inactive; T cruzi growth-3: inactive; NIH3T3 tox: inactive; 3T3 cytotox 2: 31

How did OC[C@@H]1[C@H](c2ccc(Br)cc2)[C@@H]2CN(Cc3cncnc3)CCCCN12 do in these assays?
T cruzi growth-1: 96.3; Pf Dd2 inh: inactive; KDM4C inh: inactive; T cruzi growth-2: inactive; T cruzi growth-3: inactive; NIH3T3 tox: inactive; 3T3 cytotox 2: inactive

Results for N#Cc1ccc(-c2ccc3c(c2)[C@@H]2[C@@H](CCN2S(=O)(=O)c2ccccc2F)[C@@H](CO)N3)cc1 ?
T cruzi growth-1: inactive; Pf Dd2 inh: inactive; KDM4C inh: inactive
